One data set concerns the target T1, CYP17 (Homo sapiens, UniProt P05093).
T1 sequence (P05093 whole entry): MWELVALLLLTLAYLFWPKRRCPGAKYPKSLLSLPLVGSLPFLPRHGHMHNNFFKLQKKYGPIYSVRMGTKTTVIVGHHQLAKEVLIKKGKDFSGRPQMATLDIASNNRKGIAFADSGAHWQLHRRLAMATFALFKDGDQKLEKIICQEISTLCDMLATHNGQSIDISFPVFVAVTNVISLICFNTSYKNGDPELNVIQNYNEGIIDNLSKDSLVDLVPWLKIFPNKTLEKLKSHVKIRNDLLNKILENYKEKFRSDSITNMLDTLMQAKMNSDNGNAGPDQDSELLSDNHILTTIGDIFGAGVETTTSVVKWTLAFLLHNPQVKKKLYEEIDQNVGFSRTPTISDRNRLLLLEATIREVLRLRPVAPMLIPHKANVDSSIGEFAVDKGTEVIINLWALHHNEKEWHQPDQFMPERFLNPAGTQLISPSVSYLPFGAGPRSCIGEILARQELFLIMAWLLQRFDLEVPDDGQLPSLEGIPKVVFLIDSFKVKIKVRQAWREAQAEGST
Briefly: Inhibition of human CYP17 expressed in Escherichia coli using progesterone as substrate at 2 uM. To be noted: probe progesterone. An outline of the steps:
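Enzyme source was the 90000g sediment of E. coli coexpressing human CYP17 and cytochrome P450 reductase. Progesterone substrate at 25 μM, NADPH cofactor, inhibitor at 2 μM. Percent inhibition is the mean of at least two experiments (SD under 10%).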

A further data set deals with V79MZh. Briefly: Selectivity factor, ratio of IC50 for human CYP11B1 to IC50 for human CYP11B2 expressed in hamster V79MZh cells. Format: cell-based. An outline of the steps: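 SF calculated as IC50(CYP11B1)/IC50(CYP11B2). Both IC50s come from V79MZh hamster fibroblasts expressing the human enzyme, with [1,2-³H]-11-deoxycorticosterone at 100 nM as substrate.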
The target in a further data set is T2, CYP11B2 (Homo sapiens, UniProt P19099).
T2 sequence (P19099 whole entry): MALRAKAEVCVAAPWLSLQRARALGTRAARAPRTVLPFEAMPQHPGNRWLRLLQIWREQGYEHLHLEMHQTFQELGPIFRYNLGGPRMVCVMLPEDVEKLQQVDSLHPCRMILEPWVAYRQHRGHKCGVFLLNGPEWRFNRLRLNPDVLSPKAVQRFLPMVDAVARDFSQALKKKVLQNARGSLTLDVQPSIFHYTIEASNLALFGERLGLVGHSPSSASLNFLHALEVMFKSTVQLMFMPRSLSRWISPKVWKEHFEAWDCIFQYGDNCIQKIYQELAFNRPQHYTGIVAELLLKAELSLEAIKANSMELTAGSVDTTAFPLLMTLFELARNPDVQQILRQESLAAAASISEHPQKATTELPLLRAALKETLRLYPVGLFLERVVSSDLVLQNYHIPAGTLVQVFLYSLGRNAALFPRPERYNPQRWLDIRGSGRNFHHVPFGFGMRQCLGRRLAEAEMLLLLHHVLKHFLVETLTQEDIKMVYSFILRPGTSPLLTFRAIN
Put plainly: (§1) Inhibition of human CYP11B2 expressed in hamster V79MZh cells using [1,2-3H]-11-deoxy-corticosterone as substrate. Format: cell-based. To be noted: human, hamster V79MZh cells expressing human CYP11B2, probe [1,2-3H]-11-deoxy-corticosterone. In a few lines: (§2)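 V79MZh hamster fibroblasts stably expressing human CYP11B1 or CYP11B2, incubated with [1,2-³H]-11-deoxycorticosterone (100 nM) and inhibitor at varying concentrations. IC50 taken as mean of at least three experiments (relative SD under 25%).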

The target in another data set is T3, CYP11B1 (Homo sapiens, UniProt P15538).
T3 sequence (P15538 whole entry): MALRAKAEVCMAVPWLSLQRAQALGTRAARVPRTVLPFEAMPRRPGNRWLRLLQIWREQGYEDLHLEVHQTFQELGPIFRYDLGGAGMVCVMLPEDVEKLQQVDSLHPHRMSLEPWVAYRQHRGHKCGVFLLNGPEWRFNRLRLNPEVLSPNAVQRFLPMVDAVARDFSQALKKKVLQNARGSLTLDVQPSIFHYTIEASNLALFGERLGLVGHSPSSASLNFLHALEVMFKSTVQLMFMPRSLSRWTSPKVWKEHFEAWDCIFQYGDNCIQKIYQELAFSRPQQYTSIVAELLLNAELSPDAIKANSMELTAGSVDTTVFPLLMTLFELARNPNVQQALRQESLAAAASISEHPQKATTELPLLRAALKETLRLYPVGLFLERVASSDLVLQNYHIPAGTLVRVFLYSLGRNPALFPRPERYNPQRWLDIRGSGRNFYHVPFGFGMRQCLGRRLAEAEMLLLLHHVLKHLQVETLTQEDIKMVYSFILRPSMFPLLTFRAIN
Put plainly: (§3) Inhibition of human CYP11B1 expressed in hamster V79MZh cells using [1,2-3H]-11-deoxy-corticosterone as substrate. Format: cell-based. Particulars: human, hamster V79MZh cells expressing human CYP11B1, probe [1,2-3H]-11-deoxy-corticosterone. An outline of the steps: as §2

The target in the next data set is T4, CYP19 (aromatase) (Homo sapiens, UniProt P11511).
T4 sequence (P11511 whole entry): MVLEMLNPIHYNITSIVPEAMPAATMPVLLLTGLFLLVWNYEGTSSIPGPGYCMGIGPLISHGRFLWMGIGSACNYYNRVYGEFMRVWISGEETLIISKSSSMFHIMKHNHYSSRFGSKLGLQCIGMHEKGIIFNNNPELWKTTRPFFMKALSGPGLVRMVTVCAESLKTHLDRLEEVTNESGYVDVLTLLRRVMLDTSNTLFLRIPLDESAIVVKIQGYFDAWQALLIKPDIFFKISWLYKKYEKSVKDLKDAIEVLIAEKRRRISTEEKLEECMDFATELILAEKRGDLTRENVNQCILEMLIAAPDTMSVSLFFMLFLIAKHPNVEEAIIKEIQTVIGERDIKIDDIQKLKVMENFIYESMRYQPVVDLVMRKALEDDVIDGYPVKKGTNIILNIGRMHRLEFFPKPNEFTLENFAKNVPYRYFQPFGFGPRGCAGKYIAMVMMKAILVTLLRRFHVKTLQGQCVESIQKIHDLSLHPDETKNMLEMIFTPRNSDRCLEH
Put plainly: Inhibition of human CYP19 using [1beta-3H]androstenedione as substrate at 500 nM by 3H2O method. Particulars: probe [1beta-3H]androstenedione. An outline of the steps: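 Human placental microsomes as CYP19 source. [1β-³H]androstenedione substrate at 500 nM, activity read by ³H₂O release. IC50 is the mean of at least three experiments (relative SD under 25%).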

In data set [1] the target is T5, Cytochrome P450 11B2, mitochondrial (Homo sapiens, UniProt P19099).
T5 sequence (P19099 whole entry): T2 sequence (P19099 whole entry)
Described as §1. Format: cell-based. In a few lines: as §2

Data set [2] addresses T6, Cytochrome P450 11B1, mitochondrial (Homo sapiens, UniProt P15538).
T6 sequence (P15538 whole entry): T3 sequence (P15538 whole entry)
The description is as §3. Format: cell-based. In a few lines:
as §2

The target in another data set is T7, Aromatase (Homo sapiens, UniProt P11511).
T7 sequence (P11511 whole entry): T4 sequence (P11511 whole entry)
Briefly: Inhibition of human CYP19 using [1beta-3H]androstenedione as substrate by 3H2O method.

Structures are written as SMILES. Some results are limits rather than exact numbers.

With `O=C1CCc2cc(C(C3CC3)n3ccnc3)cc3c2N1CC3` (stereo not drawn), on CYP17, testing at 2 µM gave an inhibition of 41%. The Ratio IC50 with V79MZh was 0.1. For the same molecule, the figures for the IC50 against CYP11B2 and on CYP11B1 were 0.024 µM and 0.0022 µM, respectively.

`O=C1CCc2cc(-c3cccnc3)cc3c2N1CC3`: the Ratio IC50 in the data set on V79MZh was determined as 650. Moreover, testing at 500 nM against CYP19 (aromatase) gave an inhibition of 18%. The 50% inhibitory concentration (IC50) (in general, the concentration at which inhibition is half-maximal) in data set [1] stood at 0.0011 µM; in data set [2], 0.715 µM.

For the molecule `O=C1CCc2cc(C(c3ccncc3)c3ccc(Cl)cc3)cc3c2N1CC3` (stereo not drawn), the half-inhibitory concentration (IC50) against Aromatase was determined as 0.055 µM; in data set [1] it was 0.032 µM; in data set [2], 0.092 µM. Further, 2 µM produced 60% inhibition against CYP17. For the same molecule, the Ratio IC50 in the data set on V79MZh is 2.9.

For `COc1cccc(C(c2ccncc2)c2cc3c4c(c2)CCN4C(=O)CC3)c1` (stereo not drawn), the results for the IC50 (on Aromatase; in data set [1]; in data set [2]) were 0.059 µM, 0.139 µM and 2.54 µM, respectively. Besides, 2 µM produced 50% inhibition at CYP17. The Ratio IC50 in the data set with V79MZh was determined as 18.

For the molecule `COc1ccccc1C(c1ccncc1)c1cc2c3c(c1)CCN3C(=O)CC2` (stereo not drawn), the IC50 at Aromatase was 0.081 µM; in data set [1] it was 0.128 µM; in data set [2], 0.276 µM. Also, 2 µM produced 33% inhibition against CYP17. Moreover, the Ratio IC50 with V79MZh amounted to 2.2.

In the case of `CC(c1cccnc1)c1cc2c3c(c1)CCN3C(=O)CC2` (stereo not drawn), the results for the IC50 (on Aromatase; in data set [1]; in data set [2]) were more than 5 µM, 0.037 µM and 0.004 µM, respectively. The inhibition (commonly the relative decrease from the control value, in per cent) at 2 µM against CYP17 was less than 3%. The Ratio IC50 in the data set with V79MZh worked out at 0.1.

Turning to `C=C(c1ccncc1)c1cc2c3c(c1)CCN3C(=O)CC2`, the IC50 against Aromatase amounted to 0.565 µM; in data set [1], 0.096 µM; in data set [2] it was 1.23 µM. Besides, the inhibition at 2 µM at CYP17 amounted to 17%. Moreover, the Ratio IC50 in the data set on V79MZh turned out to be 13.

The values are drawn from ChEMBL document CHEMBL2311453, “Tetrahydropyrroloquinolinone type dual inhibitors of aromatase/aldosterone synthase as a novel strategy for breast cancer patients with elevated cardiovascular risks” (J Med Chem, 2013).
